Series [1] relates to Trypanosoma brucei brucei. As to the kind of experiment: Trypanocidal activity against Trypanosoma brucei brucei assessed as reduction in intracellular ATP production incubated for 72 hrs by CellTiter-Glo luminescent cell viability assay. The format is functional, organism-based. An outline of the steps:
(§1)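 Bloodstream trypanosomes in 96-well culture were exposed to compound in 5-fold serial dilutions from 25 µg/mL to 1.6 ng/mL for 72 h. Seeding and temperature: T. b. brucei, T. b. gambiense and T. b. rhodesiense at 5×10^3 cells/mL and 37 °C; T. evansi at 1×10^4 cells/mL and 37 °C; T. congolense at 2×10^5 cells/mL and 33 °C. Viability was read as intracellular ATP by CellTiter-Glo luminescence. Three replicates; IC50 calculated.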
For orientation: Cellular ATP, detected with luciferase, serves as a proxy for viable cell number.

The test system of series [2] is Trypanosoma brucei gambiense. As to the kind of experiment: Trypanocidal activity against Trypanosoma brucei gambiense assessed as reduction in intracellular ATP production incubated for 72 hrs by CellTiter-Glo luminescent cell viability assay. It counts as functional, organism-based. The procedure, abridged:
as §1

Series [3] has as its system Trypanosoma brucei rhodesiense. As to the kind of experiment: Trypanocidal activity against Trypanosoma brucei rhodesiense assessed as reduction in intracellular ATP production incubated for 72 hrs by CellTiter-Glo luminescent cell viability assay. The format is functional, organism-based. The procedure, abridged:
as §1

The next series relates to Trypanosoma congolense. Nature of the series: Trypanocidal activity against Trypanosoma congolense assessed as reduction in intracellular ATP production incubated for 72 hrs by CellTiter-Glo luminescent cell viability assay. The format is functional, organism-based. The procedure, abridged: as §1
A further series deals with Trypanosoma evansi. As to the kind of experiment: Trypanocidal activity against Trypanosoma evansi assessed as reduction in intracellular ATP production incubated for 72 hrs by CellTiter-Glo luminescent cell viability assay. It counts as functional, organism-based. An outline of the steps: as §1
A further series has as its system MDBK cells (Bos taurus). Nature of the series: Cytotoxicity against bovine MDBK cells assessed as reduction in cell viability incubated for 72 hrs by CCK8 assay. (In general: Tetrazolium dyes change colour on reduction, which living cells bring about.)
Series [4] can be described thus: Selectivity index, ratio of IC50 for cytotoxicity against bovine MDBK cells to IC50 for Trypanocidal activity against Trypanosoma evansi.
Series [5] can be described thus: Selectivity index, ratio of IC50 for cytotoxicity against bovine MDBK cells to IC50 for Trypanocidal activity against Trypanosoma congolense.
Series [6] can be described thus: Selectivity index, ratio of IC50 for cytotoxicity against bovine MDBK cells to IC50 for Trypanocidal activity against Trypanosoma brucei brucei. To be noted: cattle.
Series [7] is described as follows: Selectivity index, ratio of IC50 for cytotoxicity against bovine MDBK cells to IC50 for Trypanocidal activity against Trypanosoma brucei gambiense. The settings on record: cattle.
The nature of series [8]: Selectivity index, ratio of IC50 for cytotoxicity against bovine MDBK cells to IC50 for Trypanocidal activity against Trypanosoma brucei rhodesiense.

This passage reports IC50 and selectivity ratio results from ChEMBL document CHEMBL4811303, “Synthesis and evaluation of trypanocidal activity of derivatives of naturally occurring 2,5-diphenyloxazoles” (Bioorg Med Chem, 2021).

pIC50: −log10 of the molar value.

Usually pIC50 stands for −log10 of the IC50, conventionally taken in molar units. On to `Oc1ccc(O)c(-c2cnc(-c3cc(O)ccc3O)o2)c1`, for which the pIC50 in [1] is 4.26; in series [2] it was 4.11; in series [3] it was 4.14; with Trypanosoma congolense, 5.07; in the series on Trypanosoma evansi, 4.35; in the series with MDBK cells (Bos taurus), 4.64. Further, the selectivity ratio in series [4] came to 0.51; in series [5] it was 2.6; in series [6], 0.41; in [7] it was 0.29; in series [8] it was 0.31.

Regarding `COc1cccc(-c2ncc(-c3ccccc3N)o2)c1OC`, the negative logarithm of the IC50 (pIC50) is 4.22 in series [1]; 4.34 in series [2]; 4.21 in series [3]; 5.04 in the series with Trypanosoma congolense; 3.98 in the series with Trypanosoma evansi; 4.32 with MDBK cells (Bos taurus). Also, the selectivity ratio in [4] came to 0.45; in series [5], 5.2; in [6], 0.8; in series [7], 1; in series [8], 0.77.

Take `CC1CS(=O)(=O)CCN1/N=C/c1ccc([N+](=O)[O-])o1` (stereo not drawn) [NIFURTIMOX]: the pIC50 is 5.33 in series [1], 5.36 in [3], 5.96 in the series with Trypanosoma congolense and 5.59 in the series on Trypanosoma evansi.

On to `COc1cccc(-c2ncc(-c3ccccc3N(C)C)o2)c1OC`, for which the negative-log IC50 (pIC50) in [1] is 4.69; in [2], 4.45; in series [3], 4.63; with Trypanosoma congolense, 5.34; in the series with Trypanosoma evansi, 4.61; in the series with MDBK cells (Bos taurus), less than 3.51. The selectivity ratio in series [4] was greater than 12; in [5], greater than 66; in series [6], greater than 15; in [7], greater than 8.8; in [8] it was greater than 13.

Regarding `COc1cccc(-c2ncc(-c3c(OC)cccc3OC)o2)c1OC`, the pIC50 was 4.50 in [1]; 4.59 in series [2]; 4.49 in [3]; 5.11 with Trypanosoma congolense; 4.58 in the series on Trypanosoma evansi; 4.04 with MDBK cells (Bos taurus). The selectivity ratio in [4] came out at 3.4; in series [5], 12; in [6], 2.9; in [7], 3.5; in series [8], 2.8.

With `CC(=O)Oc1ccc(OC(C)=O)c(-c2cnc(-c3cc(OC(C)=O)ccc3OC(C)=O)o2)c1`, the pIC50 in series [1] was 4.45; in [2] it was 4.30; in series [3], 4.32; in the series with Trypanosoma congolense, 4.77; with Trypanosoma evansi it was 4.35; with MDBK cells (Bos taurus), 4.52. For the same compound, the selectivity ratio came to 0.67 in series [4]; 1.8 in series [5]; 0.85 in series [6]; 0.6 in [7]; 0.63 in series [8].

With `COc1ccc(-c2cnc(-c3cccc(OC)c3OC)o2)c(OC)c1`, the pIC50 was 4.45 in series [1]; 4.51 in [2]; 4.54 in [3]; 5.82 with Trypanosoma congolense; 4.55 in the series with Trypanosoma evansi; less than 3.53 in the series on MDBK cells (Bos taurus). Moreover, the selectivity ratio was greater than 10 in [4]; greater than 190 in series [5]; greater than 8.3 in series [6]; greater than 9.4 in series [7]; greater than 10 in series [8].

With `COc1ccc(OC)c(-c2ncc(-c3ccccc3OC)o2)c1`, the pIC50 is less than 4.10 in series [1]; less than 4.10 in [2]; less than 4.10 in series [3]; less than 4.10 with Trypanosoma congolense; less than 4.10 with Trypanosoma evansi; less than 3.49 with MDBK cells (Bos taurus).

On to `COc1cccc(-c2ncc(-c3ccccc3[N+](=O)[O-])o2)c1OC`, for which the negative logarithm of the IC50 (pIC50) in series [1] is 4.30; in series [2] it was 4.20; in [3] it was 4.25; with Trypanosoma congolense, 5.08; in the series on Trypanosoma evansi it was 4.31; in the series on MDBK cells (Bos taurus), less than 3.51. Moreover, the selectivity ratio in series [4] was greater than 6.3; in series [5] it was greater than 36; in [6], greater than 6.2; in series [7], greater than 4.8; in series [8], greater than 5.4.

With `COc1ccccc1-c1nnc(-c2cccc(OC)c2OC)o1`, the negative-log IC50 (pIC50) in series [1] is 4.88; in series [2] it was 4.88; in series [3] it was 4.87; with Trypanosoma congolense it was 5.57; in the series on Trypanosoma evansi it was 5.12; in the series with MDBK cells (Bos taurus), 4.49. For the same compound, the selectivity ratio in [4] stood at 4.3; in series [5], 12; in series [6] it was 2.4; in series [7], 2.4; in series [8] it was 2.4.

Regarding `COc1ccc(-c2cnc(-c3ccc(OC)c(OC)c3OC)o2)c(OC)c1OC`, the negative logarithm of the IC50 (pIC50) in [1] is 4.42; in series [2] it was 4.39; in [3], 4.50; with Trypanosoma congolense, 4.79; with Trypanosoma evansi it was 4.22; in the series with MDBK cells (Bos taurus), 4.40. Moreover, the selectivity ratio in [4] amounted to 0.66; in [5], 2.4; in series [6], 1.1; in [7] it was 0.98; in series [8], 1.3.

For the compound `COc1ccccc1-c1cnc(-c2cccc(OC)c2OC)o1`, the pIC50 in series [1] is less than 4.10; in [2] it was less than 4.10; in series [3] it was less than 4.10; in the series on Trypanosoma congolense it was 6.11; in the series on Trypanosoma evansi, less than 4.10; in the series with MDBK cells (Bos taurus) it was less than 3.49. Also, in series [5], the selectivity ratio was greater than 414.

For the compound `COc1ccc(OC)c(-c2cnc(-c3ccccc3OC)o2)c1`, the negative logarithm of the IC50 (pIC50) in series [1] was less than 4.10; in series [2] it was 4.65; in series [3], less than 4.10; in the series with Trypanosoma congolense it was 5.37; in the series with Trypanosoma evansi, less than 4.10; with MDBK cells (Bos taurus) it was less than 3.49. The selectivity ratio in series [5] was greater than 75; in series [7], greater than 14.

In the case of `COc1ccc(-c2cnc(-c3ccc(OC)cc3)o2)cc1`, the pIC50 in [1] was less than 4.05; in [2], less than 4.05; in series [3], less than 4.05; in the series on Trypanosoma congolense it was less than 4.05; in the series on Trypanosoma evansi, less than 4.05; with MDBK cells (Bos taurus) it was less than 3.45.

In the case of `COc1ccc(OC)c(-c2cnc(-c3cccc(OC)c3OC)o2)c1`, the pIC50 is less than 4.14 in series [1]; less than 4.14 in series [2]; less than 4.14 in [3]; 5.80 in the series with Trypanosoma congolense; less than 4.14 in the series with Trypanosoma evansi; less than 3.53 with MDBK cells (Bos taurus). Moreover, the selectivity ratio in [5] is greater than 188.

For the compound `COc1ccc(OC)c(-c2cnc(-c3cc(OC)ccc3OC)o2)c1`, the pIC50 is less than 4.14 in [1]; less than 4.14 in series [2]; less than 4.14 in series [3]; 5.54 in the series on Trypanosoma congolense; less than 4.14 in the series with Trypanosoma evansi; less than 3.53 with MDBK cells (Bos taurus). The selectivity ratio in series [5] is greater than 100.

With `COc1cccc(-c2ncc(-c3ccccc3NC(C)=O)o2)c1OC`, the pIC50 in series [1] was less than 4.13; in series [2] it was less than 4.13; in series [3], less than 4.13; with Trypanosoma congolense, 4.42; in the series with Trypanosoma evansi, less than 4.13; with MDBK cells (Bos taurus) it was less than 3.53. Moreover, the selectivity ratio in series [5] was greater than 7.8.

For `COc1ccc(OC)c(-c2cnc(-c3ccccc3)o2)c1`, the pIC50 in [1] is less than 4.05; in series [2], less than 4.05; in [3], less than 4.05; in the series on Trypanosoma congolense, 4.81; in the series with Trypanosoma evansi, less than 4.05; in the series with MDBK cells (Bos taurus), less than 3.45. Further, in series [5], the selectivity ratio is greater than 23.

Turning to `COc1cccc(-c2ncc(-c3ccccc3O)o2)c1OC`, the negative-log IC50 (pIC50) in [1] was less than 4.08; in series [2], less than 4.08; in [3], less than 4.08; with Trypanosoma congolense, less than 4.08; in the series on Trypanosoma evansi, less than 4.08; with MDBK cells (Bos taurus) it was less than 3.47.

`COc1ccccc1-c1cnc(-c2ccccc2OC)o1`: the pIC50 in [1] was less than 4.05; in series [2], less than 4.05; in [3] it was less than 4.05; with Trypanosoma congolense it was 5.55; in the series with Trypanosoma evansi, less than 4.05; with MDBK cells (Bos taurus), less than 3.45. Further, in [5], the selectivity ratio is greater than 128.

In the case of `CCOc1ccccc1-c1cnc(-c2cccc(OC)c2OC)o1`, the pIC50 in [1] is less than 4.11; in series [2], less than 4.11; in [3], less than 4.11; in the series with Trypanosoma congolense, 5.36; in the series with Trypanosoma evansi, less than 4.11; in the series with MDBK cells (Bos taurus), less than 3.51. In addition, the selectivity ratio in [5] is greater than 69.

With `Cc1ccc(C(=O)Nc2ccc(S(=O)(=O)O)c3cc(S(=O)(=O)O)cc(S(=O)(=O)O)c23)cc1NC(=O)c1cccc(NC(=O)Nc2cccc(C(=O)Nc3cc(C(=O)Nc4ccc(S(=O)(=O)O)c5cc(S(=O)(=O)O)cc(S(=O)(=O)O)c45)ccc3C)c2)c1` [SURAMIN], the pIC50 was 7.18 in series [1]; 7.19 in [2]; 7.12 in series [3]; 5.14 with Trypanosoma congolense; 6.42 with Trypanosoma evansi.
